Here are results for two compounds from publication PMC4257570 (Basic & Clinical Pharmacology & Toxicology, 2014).

Each structure is given as a SMILES string. Where “and” joins values, the source holds several entries; their conditions need not be identical. Equal entries are not always repeated.

The conditions of data set [1]: ref unpublished data; cited from earlier work.
Data set [2] can be described thus: Population pharmacokinetic analysis. The data set is classed as in vivo, human. The method in brief:
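Oral doses were 2.5–75 mg single and 2.5–60 mg/day multiple; only vortioxetine-alone data from interaction studies were used. Models were two-compartment with lag time and first-order absorption and elimination (one- and three-compartment also tested). Covariates, including CYP genotype-inferred metaboliser status, were added forward then deleted backward. Bootstrap gave 95% CIs.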

The conditions of data set [3]: cited from earlier work.
For data set [4] the following is noted: cited from earlier work. This is another data set of the same source.
For data set [5] the following is noted: no reference given; cited from earlier work.
Where [6] appears, read: non-compartmental analysis, healthy young subjects.

Turning to `Cc1cc(C(=O)O)ccc1Sc1ccccc1N1CCNCC1` [Lu AA34443, 3-methyl-4-(2-piperazine-1-yl-phenylsulfanyl)-benzoic acid], the “Crossing of the blood–brain barrier” value in data set [1] is “incapable of crossing the blood–brain barrier”.
Consider `Br.Cc1ccc(Sc2ccccc2N2CCNCC2)c(C)c1` [vortioxetine, 1-[2-(2,4-dimethyl-phenylsulfanyl)-phenyl]-piperazine hydrobromide], for which the “CL/F of CYP2C19 EMs relative to PMs” value in data set [2] (CYP2C19 EM vs PM) is reported as 1.4 times. Moreover, the “Oral clearance (CL/F), estimate” value in data set [2] (CYP2D6-inferred extensive metabolisers (EM), final model) was 34.1 L/h. Further, the “Oral clearance (CL/F), estimate” value in data set [2] (CYP2D6-inferred intermediate metabolisers (IM), final model) was 26.6 L/h. For the same compound, the “Oral clearance (CL/F), estimate” value in data set [2] (CYP2D6-inferred poor metabolisers (PM), final model) is 18.1 L/h. In addition, the “Oral clearance (CL/F), estimate” value in data set [2] (CYP2D6-inferred ultra metabolisers (UM), final model) was 52.9 L/h. The “CL/F of CYP2D6 extensive metabolisers relative to poor metabolisers” value in data set [2] (CYP2D6 EM vs PM) is on record as 1.9 times. In data set [2] (all healthy subjects, oral dosing, from the base model), the “Oral clearance (CL/F), population mean” value is 32.7 L/h and 33 L/h. Besides, in data set [2] (final model), the “Absorption rate constant (ka), estimate” value was 0.142 h⁻¹; the “Interindividual variability (IIV) of CL/F” value was 42%; the “Interindividual variability (IIV) of V2/F” value was found to be 31%; the “Interindividual variability (IIV) of ka” value is 51%. In addition, in data set [2] (final model), the “Lag-time (ALAG), estimate” value is 0.781 h and the “Volume of distribution, peripheral comp (V3/F), estimate” value was 661 L. Also, in data set [2] (final model, covariate effect), the “Age on CL/F” value is on record as 0.277 L/hr/yr and the “Height on V2/F” value is listed as 17.4 L/cm. Besides, the half-life (in general, the time in which the quantity being followed falls by half) in data set [2] (human, plasma, im, Estimated mean t1/2, CYP2D6-inferred metabolic status IM) was 73 h. Besides, the Vd/F (as a rule, the apparent distribution volume after extravascular dosing) in data set [2] (human, plasma, oral) came to 1970 L. Further, the half-life in data set [2] (human, plasma, oral, Estimated mean t1/2, CYP2D6-inferred metabolic status EM) was 60 h. For the same compound, the half-life in data set [2] (human, plasma, oral, Estimated mean t1/2, CYP2D6-inferred metabolic status PM) is 104 h. Also, the half-life in data set [2] (human, plasma, oral, Estimated mean t1/2, CYP2D6-inferred metabolic status UM) is 42 h. The “V2/F, population mean” value in data set [2] (men, sex as only covariate) amounted to 1940 L. The “Sum of the central and peripheral volumes of distribution (V2/F + V3/F)” value in data set [2] (population mean, oral administration) turned out to be 2600 L. In addition, the “Higher exposure in a subject compared with the population mean” value in data set [2] (subject vs population mean of 44 years) is recorded as no more than 40%. For the same compound, in data set [2] (women, sex as only covariate), the “CL/F, population mean” value was determined as 30 L/h and the “V2/F, population mean” value came to 1810 L. In data set [3], the “Absolute bioavailability for oral administration” value was 75%. In addition, in data set [3] (setting [6]), the “Clearance (oral clearance)” value is 47 L/h and the Elimination half-life is 57 h. For the same compound, in data set [4] (bupropion (CYP2D6 inhibitor)), the “Change of CL/F of vortioxetine when co-administered with bupropion” value is recorded as “reduced approximately by half” and the “Increase of vortioxetine exposure with co-administration of bupropion” value is listed as “approximately 2 fold”. Also, in data set [4] (rifampicin (broad CYP inducer)), the “Decrease of AUC of vortioxetine with co-administration of rifampicin” value is on record as 72%. Also, the “Effect of co-administration of omeprazole on vortioxetine steady-state exposure” value in data set [4] (single dose of omeprazole (CYP2C19 inhibitor)) is given as “no effects”. Besides, the Renal clearance entry in data set [5] is on record as “negligible”.
